We go through twelve compounds from PMC3458512 (Organic & biomolecular chemistry, 2012).

Structures are written as SMILES.

One assay concerns T. cruzi amastigotes. The experiment in a line: T. cruzi amastigotes assay. The assay is classed as cell-based, Trypanosoma cruzi. A digest of the protocol: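 Vero cells gamma-irradiated (2,000 Rads), seeded at 3.4 × 10^4/well in RPMI + 10% FBS, overnight at 35 °C, 7% CO2. Infected 5 h with 3.4 × 10^5 tdTomato-expressing CL-strain trypomastigotes/well, washed, then serial test compound dilutions in quadruplicate. Controls were uninfected, drug-only and untreated-infected wells, plus benznidazole reference at 3.5 and 1.5 μM. Fluorescence read day 3 post-infection; IC50 by non-linear regression.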

Another assay relates to T. gondii tachyzoites. In words: T. gondii tachyzoites growth assay. The assay is classed as cell-based, Toxoplasma gondii. Particulars: read-out: IC50 T. gondii tachyzoites; growth inhibition of tachyzoites.
Assay [1] concerns the target T. cruzi farnesyl pyrophosphate synthase (TcFPPS) (Trypanosoma cruzi, UniProt Q8WS26). The experiment in a line: TcFPPS enzymatic activity inhibition assay. The assay is classed as biochemical. Particulars: read-out: IC50 TcFPPS; recombinant enzyme.
Assay [2] addresses T. gondii farnesyl pyrophosphate synthase (TgFPPS) (Toxoplasma gondii, UniProt Q197X6). The assay is classed as biochemical. Particulars: read-out: IC50 TgFPPS.
In the next assay the test system is T. cruzi. Particulars: in vivo; cited from earlier work.

Take `O=C(Cn1ccnc1[N+](=O)[O-])NCc1ccccc1` [benznidazole, reference compound]: in the assay with T. cruzi amastigotes (Trypanosoma cruzi, Vero, 72 h, read-out: IC50 T. cruzi amastigotes), the IC50 turned out to be 2770 ± 488 nM.
Take `CCC(F)(P(=O)(O)O)P(=O)(O)O` [Compound 37, 1-(Fluoro-n-propylidene)-1,1-bisphosphophonic acid]: the concentration for half-maximal inhibition (IC50) in the assay on T. gondii tachyzoites was > 10 µM; in assay [1], > 1000 nM; in assay [2] it was > 10000 nM.
On to `CCCCCC(F)(P(=O)(O)O)P(=O)(O)O` [Compound 40, 1-(Fluoro-n-hexylidene)-1,1-bisphosphonic acid], for which the IC50 is > 10 µM in the assay on T. gondii tachyzoites, > 1000 nM in assay [1] and 160 ± 78 nM in assay [2].
On to `CC(F)(P(=O)(O)O)P(=O)(O)O` [Compound 36, 1-(Fluoroethylidene)-1,1-bisphosphonic acid], for which the IC50 was > 10 µM in the assay with T. gondii tachyzoites, > 1000 nM in assay [1] and > 10000 nM in assay [2].
Turning to `O=P(O)(O)C(O)(Cc1cccnc1)P(=O)(O)O` [Risedronate, risedronate], the “survival of T. cruzi-infected mice” value in the assay with T. cruzi was “significantly increase survival”.
Consider `CCCCCCC(F)(P(=O)(O)O)P(=O)(O)O` [Compound 41, 1-(Fluoro-n-heptylidene)-1,1-bisphosphonic acid], for which the IC50 with T. gondii tachyzoites is > 10 µM; in assay [1] it was > 1000 nM; in assay [2] it was 241 ± 120 nM.
As to `CCCCC(F)(P(=O)(O)O)P(=O)(O)O` [Compound 39, 1-(Fluoro-n-pentylidene)-1,1-bisphosphonic], the 50% inhibitory concentration (IC50) in the assay with T. gondii tachyzoites was > 10 µM; in assay [1], > 1000 nM; in assay [2] it was 3420 ± 1670 nM.
As for `O=P(O)(O)C(F)P(=O)(O)O` [Compound 35, 1-(Fluoromethylene)-1,1-bisphosphonic acid], the figures for the IC50 (in the assay with T. gondii tachyzoites; in assay [1]; in assay [2]) were > 10 µM, > 1000 nM and > 10000 nM, respectively.
For `CCCC(F)(P(=O)(O)O)P(=O)(O)O` [Compound 38, 1-(Fluoro-n-butylidene)-1,1-bisphosphonic acid], in that order: > 10 µM, > 1000 nM and > 10000 nM.
For the compound `CCCCCCCC(F)(P(=O)(O)O)P(=O)(O)O` [Compound 42, 1-(Fluoro-n-octylidene)-1,1-bisphosphonic acid], the 50% inhibitory concentration (IC50) with T. gondii tachyzoites was > 10 µM; in assay [1] it was > 1000 nM; in assay [2] it was 616 ± 259 nM.
`CCCCCCCCCC(F)(P(=O)(O)O)P(=O)(O)O` [Compound 44, 1-(Fluoro-n-decylidene)-1,1-bisphosphonic acid]: the IC50 is > 10 µM in the assay on T. gondii tachyzoites, > 1000 nM in assay [1] and 60 ± 6 nM in assay [2].
On to `CCCCCCCCC(F)(P(=O)(O)O)P(=O)(O)O` [Compound 43, 1-(Fluoro-n-nonylidene)-1,1-bisphosphonic acid], for which the IC50 in the assay with T. gondii tachyzoites was 2.67 µM; in assay [1] it was > 1000 nM; in assay [2], 35 ± 19 nM. Further, the “growth inhibition of T. cruzi intracellular amastigotes” value in the assay on T. cruzi amastigotes (at 10 μM) was found to be 13% at 10 μM.

What is called IC50 is the point on the concentration scale where inhibition reaches its midpoint.
